Activity calls are given as the source filed them. The rule behind the calls is not given here.
Legend:
[1] = target: Tubulin (Sus scrofa, UniProt P02554+P02550); assay: Inhibition of porcine brain tubulin polymerization after 60 mins
How it was run: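 Wells pre-chilled at 4 °C for 30 min. Mixture of Mes buffer pH 6.6 with MgCl2, GTP, tubulin (50 µl of 11 mg/ml in Mes buffer) and test compound in DMSO. Absorbance recorded at 25 °C over 60 min. Change in optical density compared with untreated controls.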

[2] = Anticancer activity against human WM35 cells assessed as cell growth inhibition after 5 days by MTT assay; type: functional, cell-based; conditions: WM35, 120 h
[3] = Antiangiogenic activity in BAECs after 18 hrs by extracellular matrix assay; type: functional, Bos taurus; conditions: baec
How it was run: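 Extracellular matrix thawed at 4 °C, 50 µl per well, set 10 min at 37 °C. Solid wells incubated 30 min with BAECs (30,000 cells/well), then given analogs at the same concentration. IC50 from three experiments run in duplicate.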

[4] = test system: K562; assay: Anticancer activity against human K562 cells assessed as cell growth inhibition after 5 days by MTT assay; type: functional, cell-based; conditions: K562, 120 h
How it was run: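 Compounds dissolved in DMSO and serially diluted in medium. Equal volume added to cells at about 40,000 cells/ml, set by doubling time. K562 grown in RPMI with 2-mercaptoethanol, L-glutamine and 10% FCS, no antibiotics. Drug-free wells served as control. Growth read on a plate reader; IC50 taken graphically as % of control growth. Three experiments run in duplicate.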

[5] = Anticancer activity against human OVCAR3 cells assessed as cell growth inhibition after 5 days by MTT assay; type: functional, cell-based; conditions: OVCAR-3, 120 h
[6] = target: T1, Estrogen receptor (Homo sapiens) (UniProt P03372); assay: Agonist activity at estrogen receptor (unknown origin) expressed in rat PC12 cells coexpressing ER-luc at 10 uM after 24 hrs; type: cell-based; conditions: PC-12
T1 sequence (whole entry): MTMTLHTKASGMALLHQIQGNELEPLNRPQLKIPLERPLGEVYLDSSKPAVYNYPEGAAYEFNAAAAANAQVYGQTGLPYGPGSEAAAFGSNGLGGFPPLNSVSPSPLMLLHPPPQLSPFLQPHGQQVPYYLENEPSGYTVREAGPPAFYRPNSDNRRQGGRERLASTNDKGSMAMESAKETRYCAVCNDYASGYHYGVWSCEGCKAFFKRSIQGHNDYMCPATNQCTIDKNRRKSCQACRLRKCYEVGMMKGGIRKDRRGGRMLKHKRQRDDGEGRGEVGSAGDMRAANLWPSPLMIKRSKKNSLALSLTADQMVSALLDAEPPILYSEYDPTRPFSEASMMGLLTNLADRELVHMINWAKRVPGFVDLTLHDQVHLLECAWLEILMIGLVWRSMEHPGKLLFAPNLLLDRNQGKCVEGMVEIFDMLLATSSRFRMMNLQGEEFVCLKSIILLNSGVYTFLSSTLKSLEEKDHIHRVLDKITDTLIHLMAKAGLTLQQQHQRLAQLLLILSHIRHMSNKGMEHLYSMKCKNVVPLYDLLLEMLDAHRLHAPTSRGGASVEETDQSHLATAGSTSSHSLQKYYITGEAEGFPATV
How it was run: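 PC-12 cells plated at 7 × 10⁴ cells/ml, 37 °C, 5% CO₂; co-transfected with ERE-luc and ER one day after plating (liposome complexes in serum-free DMEM, serum medium restored after 3 h). Treated next day for 24 h; 0.1% DMSO solvent control, 17-β-estradiol positive control. Luciferase read with 1 mM luciferin, normalised to Renilla; 2 independent experiments, n = 3–5.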

Structure (SMILES) | IC50 [1] | IC50 [2] | IC50 [3] | IC50 [4] | IC50 [5] | Activity [6]
COc1cc2c(cc1O)CC[C@@H]1[C@@H]2CC[C@]2(C)C(c3cccc4ncccc34)=CC[C@@H]12 | 3100 nM | 2900 nM | 2000 nM | 1100 nM | 1200 nM | 
COc1cc2c(cc1O)CC[C@@H]1[C@@H]2CC[C@]2(C)C(c3cccc4cnccc34)=CC[C@@H]12 | 7200 nM | 5100 nM | 2400 nM | 3100 nM | 3900 nM | 
COc1cc2c(cc1O)CC[C@@H]1[C@@H]2CC[C@]2(C)C(c3cncc4ccccc34)=CC[C@@H]12 | 4800 nM | 700 nM | 800 nM | 500 nM | 400 nM | inactive
COc1cc2c(cc1O)CC[C@@H]1[C@@H]2CC[C@]2(C)[C@@H](c3cncc4c3CCCC4)CC[C@@H]12 | 2500 nM | 900 nM | 1100 nM | 500 nM | 400 nM | inactive
COc1cc2c(cc1O)CC[C@@H]1[C@@H]2CC[C@]2(C)[C@@H](c3cccc4c3CCCN4)CC[C@@H]12 | 3700 nM | 1900 nM | 3300 nM | 1300 nM | 1500 nM | inactive
COc1cc2c(cc1O)CC[C@@H]1[C@@H]2CC[C@]2(C)[C@@H](c3ccc4ccncc4c3)CC[C@@H]12 | > 10000 nM | > 10000 nM | 3300 nM | > 10000 nM | > 10000 nM | 
COc1cc2c(cc1O)CC[C@@H]1[C@@H]2CC[C@]2(C)[C@@H](O)CC[C@@H]12 [2-METHOXYESTRADIOL] | 2200 nM | 2100 nM | 3200 nM | 800 nM | 1200 nM | 
COc1cc2c(cc1O)CC[C@@H]1[C@@H]2CC[C@]2(C)[C@@H](c3ccc4cnccc4c3)CC[C@@H]12 | 2100 nM | 900 nM | 600 nM | 700 nM | 500 nM | 
COc1cc2c(cc1O)CC[C@@H]1[C@@H]2CC[C@]2(C)[C@@H](c3cccnc3)CC[C@@H]12 | 5100 nM | 1900 nM | 5200 nM | 1100 nM | 800 nM | inactive
COc1cc2c(cc1O)CC[C@@H]1[C@@H]2CC[C@]2(C)C(c3ccc4cnccc4c3)=CC[C@@H]12 | 2200 nM | 1000 nM | 700 nM | 400 nM | 200 nM | 
COc1cc2c(cc1O)CC[C@@H]1[C@@H]2CC[C@]2(C)[C@@H](c3ccncc3)CC[C@@H]12 | 5800 nM | 1600 nM | 4200 nM | 1400 nM | 1000 nM | 
COc1cc2c(cc1O)CC[C@@H]1[C@@H]2CC[C@]2(C)C(c3ccc4ccncc4c3)=CC[C@@H]12 |  | > 10000 nM | > 10000 nM | > 10000 nM | > 10000 nM | 
COc1cc2c(cc1O)CC[C@@H]1[C@@H]2CC[C@]2(C)[C@@H](c3cccc4cnccc34)CC[C@@H]12 | 8100 nM | 4100 nM | 1300 nM | 2100 nM | 3000 nM | 
COc1cc2c(cc1O)CC[C@@H]1[C@@H]2CC[C@]2(C)C(c3cccnc3)=CC[C@@H]12 |  | > 10000 nM | > 10000 nM | > 10000 nM | > 10000 nM | inactive
COc1cc2c(cc1O)CC[C@@H]1[C@@H]2CC[C@]2(C)C(c3ccncc3)=CC[C@@H]12 | 4100 nM | 1000 nM | 600 nM | 900 nM | 1200 nM | 
COc1cc2c(cc1O)CC[C@@H]1[C@@H]2CC[C@]2(C)C(c3ccccc3)=CC[C@@H]12 |  | > 10000 nM | > 10000 nM | > 10000 nM | > 10000 nM | 

Reference: ChEMBL document CHEMBL3351823, “Synthesis and biological evaluations of new analogs of 2-methoxyestradiol: inhibitors of tubulin and angiogenesis” (Eur J Med Chem, 2014)
